Results on 167 variants are retold here after the RNAGym collection of RNA variant scans (doi:10.1101/gad.245936.114).

To fix the notation:
B1: tRNA (parent)
chain: CUCUCGGUAGCCAAGUUGGUUUAAGGCGCAAGACUUUAAUUUAUCACUACGAAAUCUUGAGAUCGGGCGUUCGACUCGCCCCCGGGAGAUUUUUUCCUCGAGCAA

This sample holds only a part of the variants without activity. Bounds are passed on as bounds.

The variants in the data set derive from B1. Put plainly: nonsense suppression (GFP-seq) (ratio to wild type); higher = more function; SUP4oc tRNA, yeast GFP reporter sort-seq. The gist of the method: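 Yeast were grown in raffinose/galactose medium with 80 mg/L adenine, each strain bearing a genome-integrated ochre-suppressor tRNA variant from a ~3% random-mutation library, a galactose-driven GFP ochre reporter, and RFP. After sorting into GFP/RFP bins, every bin was sequenced on an Illumina platform at phred ≥30. The GFPSEQ value, a measure of nonsense suppression, is the weighted bin median GFP/RFP relative to the unmutated parent tRNA, using each variant's estimated cell share per bin as the weight. Only variants with ≥100 reads and ≥30 cells were included.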
As for G7A A24C, the nonsense suppression was determined as 0.123.
Turning to C5U G10A A13G G73A C75A G86C, the nonsense suppression is no more than 0.026.
Then G6U C82A A87U, with no more than 0.026; and A9C C68U G78C, with 0.0334; and G6U U16C U17C G19U, with no more than 0.026.
In the case of U8A G25A, the nonsense suppression is no more than 0.026.
The same measure for U8A G25C: no more than 0.026; for C5U C29U C34U A87C: no more than 0.026.
For C5A U8C G15C A60C, the nonsense suppression was no more than 0.026.
On to G6U C81A, for which the nonsense suppression was no more than 0.026.
In the case of C5U A13G A14C, the nonsense suppression is no more than 0.026.
For the variant U8C U63A, the nonsense suppression amounted to 0.0619.
As for G6A A31C A60C C72A G86A, the nonsense suppression was no more than 0.026.
On to A9C U21C A62C C77A, for which the nonsense suppression is no more than 0.026.
Regarding U8C C80G, the nonsense suppression was no more than 0.026.
Take U8C C81G: the nonsense suppression was no more than 0.026.
The same measure for C5U G6U G84C: no more than 0.026.
As for G6A A13G U20G C34A G73A, the nonsense suppression worked out at 0.0802.
On to C5U A13C, for which the nonsense suppression came to 0.0679.
For the variant G7U U22A, the nonsense suppression was no more than 0.026.
For the variant U8G C56U, the nonsense suppression is no more than 0.026.
As to A9C G61C, the nonsense suppression is 0.791.
In the case of G7U U21G A23U C79G, the nonsense suppression is no more than 0.026.
Take U8C A31G: the nonsense suppression is 0.0327.
For the variant G7C A33U G73A, the nonsense suppression is no more than 0.026.
On to G6C U57C G65A G67A A74C G78C, for which the nonsense suppression is no more than 0.026.
Then C5G A87U, with no more than 0.026; and G6C G15A, with no more than 0.026.
For G7A G59A U71G G73A G84A G85U, the nonsense suppression was no more than 0.026.
As for C5G A74G, the nonsense suppression was no more than 0.026.
The same measure for A9C U20G G61U C68U: no more than 0.026; for U8A U57G C82A: no more than 0.026.
As to A9C C34U U58G G78C, the nonsense suppression was no more than 0.026.
The same measure for C5G C34U A74U C77A: no more than 0.026; for G7C U21G: 0.0521.
Regarding U8A G19C A60G, the nonsense suppression is no more than 0.026.
With G7U A54U U63C G88U, the nonsense suppression is no more than 0.026.
With A9C U20G U21G G86A, the nonsense suppression was no more than 0.026.
With C5U A31G U71C, the nonsense suppression is no more than 0.026.
Then U8G U17G G69U C80G, with no more than 0.026; and G6U U76G, with no more than 0.026; and U8C A54G G59C A62G G84A, with no more than 0.026.
For G7A C34U, the nonsense suppression is no more than 0.026.
With G7A A24U C75U G78C, the nonsense suppression was no more than 0.026.
On to A9C G73A, for which the nonsense suppression was 0.215.
In the case of U8A C27G A54G C79U, the nonsense suppression was no more than 0.026.
In the case of G7U A30G, the nonsense suppression is no more than 0.026.
The same measure for G7A U20G C34U U57C C64A C79U G88C: no more than 0.026.
With U8G G88A, the nonsense suppression is 0.228.
Then U8C U16A A30C A54C, with no more than 0.026.
Then C5U G61A, with 0.0314; and C5G A13U G19U U35G A87G, with no more than 0.026.
Turning to C5G G6C A9C A89C, the nonsense suppression was no more than 0.026.
Regarding U8G G73C, the nonsense suppression is no more than 0.026.
For G6A G7U A54C, the nonsense suppression was no more than 0.026.
The same measure for G7C C29G A30G G61U U70C G85C: no more than 0.026.
In the case of G7A A30U, the nonsense suppression stood at 0.0309.
The same measure for C5U G28C: 0.0292; for A9C U20C C75A: 0.566.
Consider A9G A13C, for which the nonsense suppression came out at 0.183.
Turning to A9G A13G, the nonsense suppression amounted to 0.205.
Take G7A A54C G67U: the nonsense suppression is no more than 0.026.
On to G7U G28U U71G C72A G86U, for which the nonsense suppression was no more than 0.026.
Turning to C5U A62U G69C A87U, the nonsense suppression was no more than 0.026.
A9C G69A: the nonsense suppression is no more than 0.026.
As for G7A C81G, the nonsense suppression was no more than 0.026.
Regarding G7A C11U U35A A54C C64U C83G, the nonsense suppression was no more than 0.026.
The same measure for A9C A87G: 0.649; for G7A G18U: no more than 0.026; for G7A U20G C34U A62C: no more than 0.026.
With C5G G78U, the nonsense suppression stood at 0.0283.
Turning to U8G G25U A54U U70G G73C, the nonsense suppression was no more than 0.026.
U8G G15C: the nonsense suppression is no more than 0.026.
Take G7A G28U C34A: the nonsense suppression is no more than 0.026.
As for A9C C34G, the nonsense suppression was no more than 0.026.
Regarding U8A U57C, the nonsense suppression was no more than 0.026.
Then G7A U55A, with no more than 0.026; and G7C G19C G66U G69C, with no more than 0.026; and G6C U71A, with no more than 0.026.
On to U8A G10A G65A G85U, for which the nonsense suppression was no more than 0.026.
For U8C G85U, the nonsense suppression was 0.0537.
Turning to A9C U17G, the nonsense suppression turned out to be 0.595.
With G7C C11G C79A, the nonsense suppression is no more than 0.026.
On to C5U U63A, for which the nonsense suppression was 0.0305.
In the case of U8A A13U G19A A62G G67A U71C, the nonsense suppression is no more than 0.026.
Then U8C U20A, with 0.0281; and A9C G85U, with 0.04.
In the case of A9C A54U, the nonsense suppression came to 1.21.
In the case of C5U C12G A13G C29A, the nonsense suppression is no more than 0.026.
In the case of G7A A60G, the nonsense suppression was found to be 0.053.
For the variant C5U A14G U55G, the nonsense suppression is no more than 0.026.
For G6A G10A G19C A54U G73C G88U, the nonsense suppression was no more than 0.026.
G7A G26U C29A: the nonsense suppression was no more than 0.026.
The same measure for C5A U8C A9U C80A: no more than 0.026; for U8C G28C: 0.0327.
As for A9C U21C A24U U63A G69U, the nonsense suppression is no more than 0.026.
With C5U A87G, the nonsense suppression was 0.0561.
As to G7A U70A A89C, the nonsense suppression was no more than 0.026.
As for C5G G61A, the nonsense suppression is no more than 0.026.
On to U8C G18U U22A U35G U71A C80G, for which the nonsense suppression is no more than 0.026.
The same measure for A9C U35A: no more than 0.026.
Then C5G U55C U70C, with no more than 0.026.
The same measure for A9C U63G: 0.0362; for A9C U63C: 0.202; for C5U U22C U57C A74C: no more than 0.026.
Turning to G6A G78A, the nonsense suppression stood at 0.037.
For the variant U8A G67C U71G, the nonsense suppression is no more than 0.026.
Turning to G7C A60U G61A C82G, the nonsense suppression amounted to 0.0263.
For the variant A9C C68U, the nonsense suppression came to 0.765.
Take G6C U16A C56G U57C U58C U71C: the nonsense suppression was no more than 0.026.
Turning to G6U C83G, the nonsense suppression was determined as 0.923.
The same measure for C5A G78A: 0.0335; for C5A G78C: no more than 0.026; for C5A G78U: 0.0303.
As for C5U A60C, the nonsense suppression was 0.0867.
Regarding C5U G6A C11A G25A, the nonsense suppression is no more than 0.026.
For the variant U8G G18C G59A, the nonsense suppression was no more than 0.026.
For the variant C5U A9G, the nonsense suppression turned out to be 0.0324.
As to U8A G85U, the nonsense suppression is 0.071.
Take G7U C27U U35A A74C: the nonsense suppression was no more than 0.026.
With A9G A13C C34G U63A C81G G84A G86U, the nonsense suppression was no more than 0.026.
As for U8A U57C G85U, the nonsense suppression was no more than 0.026.
For G6U A9U, the nonsense suppression was 0.0343.
Consider A9C A13U A60U, for which the nonsense suppression amounted to 1.16.
Turning to G7C U22C G26A, the nonsense suppression was no more than 0.026.
As to C5U A30U, the nonsense suppression was 0.138.
With C5G G25A A89G, the nonsense suppression was no more than 0.026.
Then C5G G66U U71C, with no more than 0.026; and A9C U76C, with 0.929.
Take U8A A9G U58A C72G C79A: the nonsense suppression is no more than 0.026.
The same measure for G7A U20G: no more than 0.026.
The same measure for G6C C77G: no more than 0.026; for G6U U63G U71C G85U A89C: no more than 0.026; for G6U A60G G61A G65C: no more than 0.026.
G7U G85U: the nonsense suppression is no more than 0.026.
Regarding G6A A23G G25C U63C C80G, the nonsense suppression is no more than 0.026.
As for U8A A30G, the nonsense suppression came to 0.0404.
Then U8A A30U, with 0.0393; and A9C C75A G88A, with no more than 0.026.
U8A A9G: the nonsense suppression turned out to be 0.0277.
The same measure for U8G G67C G85C: no more than 0.026.
In the case of G6A U55G, the nonsense suppression is no more than 0.026.
As for G6A U55A, the nonsense suppression is no more than 0.026.
As to G6A U55C, the nonsense suppression was 0.262.
Then G6U U58G U76C C80G, with no more than 0.026.
Then G7C A14C G61U A74U A87G, with no more than 0.026; and G7C A31C G32C, with no more than 0.026; and G7C A14G U22A A24U G85C, with no more than 0.026.
Then G6U C80U, with no more than 0.026; and G7U A87U, with no more than 0.026.
Regarding C5U G26C G65C U76A, the nonsense suppression is no more than 0.026.
Then G7C U35G A62C, with no more than 0.026.
For the variant C5U C11U G66A, the nonsense suppression is no more than 0.026.
Take U8A A13G: the nonsense suppression is no more than 0.026.
For G6A A62U, the nonsense suppression was no more than 0.026.
For the variant G7U G19U, the nonsense suppression is no more than 0.026.
As to U8A U57C A74C G78U G85U A87U, the nonsense suppression was no more than 0.026.
Turning to U8C G84U, the nonsense suppression was no more than 0.026.
On to G6A G19C G67C A87G, for which the nonsense suppression is no more than 0.026.
The same measure for G7U C79A G85U G86U G88U: no more than 0.026; for G6U U20A C83G: 0.186; for C5G A24U U57C G66U: no more than 0.026.
Consider A9C A13G U55A G73U, for which the nonsense suppression was no more than 0.026.
As to G7A A9C A54G, the nonsense suppression was no more than 0.026.
Then G7C U35G, with no more than 0.026; and G7A G26U, with no more than 0.026.
Then U8C A9U C34G C68U, with no more than 0.026.
